Measurements as given in paper PMC12393413 (bioRxiv, 2025).

Tests used:
MDA-MB-468 cells = assay: Western blot analysis of UPR / PERK-eIF2α-ATF4 pathway proteins; format: cell-based, human; conditions: for baseline phosphorylation of PERK and eIF2α, inhibitor alone: Western blot; for effect on DH20931-induced accumulation of ATF4 protein / effect on DH20931-induced phosphorylation of PERK and eIF2α: co-treatment with DH20931, Western blot
Outline: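 Treatment lasted 24 h at 0, 2.5, 5, 10 or 20 μM test compound. Western blots were developed with BCIP/NBT substrate. Bands were quantified by densitometry and normalized to a loading control such as β-actin.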

4T1-CERS2^+/+ cells = assay: Mitochondrial Ca2+ by Rhod-2 AM confocal microscopy; format: cell-based, mouse; conditions: 6 h
Outline: (§1)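 Cells were seeded on glass-bottom dishes and grown overnight to ~70% confluence, in triplicate. Exposure was 6 h to test compound (5 or 10 μM) or thapsigargin (1 or 2 μM) as ER Ca2+-depletion control. Cells were rinsed in HBSS and co-loaded 20 min at 37°C with 1 μM Mag-Fluo-4 AM (ER Ca2+) and 100 nM Rhod-2 AM (mitochondrial Ca2+).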

4T1-CERS2^−/− cells = assay: as above; format: cell-based, mouse; conditions: 6 h
Outline: as §1

| SMILES | baseline phosphorylation of PERK and eIF2α, inhibitor alone (MDA-MB-468 cells) | effect on DH20931-induced accumulation of ATF4 protein (MDA-MB-468 cells) | effect on DH20931-induced phosphorylation of PERK and eIF2α (MDA-MB-468 cells) | mitochondrial Ca2+ levels (4T1-CERS2^+/+ cells) | mitochondrial Ca2+ increase in the absence of CerS2 (4T1-CERS2^−/− cells) |
| --- | --- | --- | --- | --- | --- |
| Cc1ccc2cc(-c3c(C)ccc(C(=O)c4c(-c5ccccc5)n(C)n(-c5ccccc5)c4=O)c3N)ccc2n1 [AMG44] | decrease in the baseline phosphorylation levels of both PERK and eIF2α | attenuated the DH20931-induced accumulation of ATF4 protein | markedly diminished it | – | – |
| Cn1cc(-c2ccc3c(c2)CCN3C(=O)Cc2cccc(C(F)(F)F)c2)c2c(N)ncnc21 [GSK2606414] | decrease in the baseline phosphorylation levels of both PERK and eIF2α | attenuated the DH20931-induced accumulation of ATF4 protein | did not affect the DH20931-induced phosphorylation | – | – |
| C/C=C(/C)C(=O)O[C@H]1C(C)=C2[C@H]([C@@H]1OC(=O)CCCCCCC)[C@@](C)(OC(C)=O)C[C@H](OC(=O)CCC)[C@@]1(O)[C@H]2OC(=O)[C@@]1(C)O [Tg, thapsigargin] | – | – | – | increase in mitochondrial Ca^2+ levels | completely abolished |
